MrgX1 ag = agonists of human MrgX1 receptor, primary screen, HEK293 cells, Fluo-4 calcium flux. Fluo-4 calcium fluorescence, agonist mode; hits give high values. B-score at 10 µM. actives 0.44% (n = 310,000);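 active means calcium response B-score plate-corrected fluorescence ratio at least 3 library SD, with starting fluorescence B-score inside 5 SD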
Target sequence (Q96LB2 whole entry, looked up): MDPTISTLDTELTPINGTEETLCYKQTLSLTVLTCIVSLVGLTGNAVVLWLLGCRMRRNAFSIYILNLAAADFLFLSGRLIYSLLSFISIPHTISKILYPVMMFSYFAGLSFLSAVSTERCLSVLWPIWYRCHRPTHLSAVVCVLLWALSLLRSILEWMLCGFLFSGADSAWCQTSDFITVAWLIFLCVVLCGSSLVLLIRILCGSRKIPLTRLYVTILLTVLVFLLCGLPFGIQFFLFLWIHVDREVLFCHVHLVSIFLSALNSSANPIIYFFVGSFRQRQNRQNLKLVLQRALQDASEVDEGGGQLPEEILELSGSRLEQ
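Test system: HEK293 cells stably expressing human MrgX1 receptor; amount: 15,000 cells per well; doses: compound delivered in addition one of three; times: overnight plating before 1 h dye loading; detection: Fluo-4 NW calcium-flux fluorescence, kinetic read; read-out basis: B-scored fluorescence response ratio; controls: positive and negative controls per plate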
MrgX1 allo act = positive allosteric modulators of MrgX1, primary screen, HEK293 cells, Fluo-4 calcium flux. FDSS; hits give high values. AID 588675, 2011. Mas-related G-protein coupled receptor member X1 (Homo sapiens), Q96LB2. B-score at 10 µM. actives 0.63% (n = 310,000);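 active means plate-corrected calcium response at least 3 library SD above typical, normal starting fluorescence, not activating the receptor alone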;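 further: compound read alongside a low EC10 to EC30 dose of BAM8-22 agonist; peak minus trough fluorescence over baseline measured at the second addition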
RGS4 pot = RGS4 potentiators or activators, primary screen, cell-based, HEK293 M3R inducible RGS4, calcium flux | carbachol calcium flux Fluo4; hits give low values | B-score at 10 µM | actives 0.92% (n = 310,000) | AID 463111, 2010;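 active means B-score of the integrated calcium signal more than 4 SD below the library mean, with starting fluorescence not abnormally high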;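 further: negative B-score means reduced calcium response which marks RGS4 activation or potentiation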
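Assay system: HEK293 FlpIn-TREx cells, stable M3R, doxycycline-inducible RGS4 / Probe or stimulus: carbachol, ECmax concentration / Times: overnight RGS4 induction, 30 min dye load 37 °C, 20 min compound RT / Signal: kinetic calcium fluorescence imaging with Fluo4-AM dye, 2 µM / Measure: Agonist-evoked peak-minus-minimum fluorescence over baseline, integrated ratio, B score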
RGS4 inh = RGS4 inhibitors, primary screen, cell-based, HEK293 M3R inducible RGS4, calcium flux; Regulator of G-protein signaling 4 (Homo sapiens), P49798; Fluo-4 calcium flux; hits give high values; triggered by carbachol at its EC20; B-score at 10 µM; actives 0.45% (n = 310,000);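 active means B-score, a plate-corrected calcium signal, over three deviations above library mean, with baseline fluorescence within five deviations of library mean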;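 further: RGS4 expression induced by doxycycline in cells with stable M3 receptor; B-score is computed from the integrated fluorescence ratio over baseline after carbachol; higher B-score means a larger calcium signal and so more RGS4 inhibition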
Target sequence (P49798 whole entry, looked up): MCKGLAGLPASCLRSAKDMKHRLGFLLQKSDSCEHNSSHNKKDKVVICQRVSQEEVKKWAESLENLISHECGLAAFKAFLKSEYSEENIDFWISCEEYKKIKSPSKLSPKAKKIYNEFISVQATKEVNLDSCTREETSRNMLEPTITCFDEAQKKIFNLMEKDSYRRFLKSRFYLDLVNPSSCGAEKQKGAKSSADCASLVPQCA
MrgX1 antagonist = antagonists of human MrgX1 receptor, primary screen, HEK293 cells, Fluo-4 calcium flux; actives 1.3% (n = 310,000); B-score at 10 µM; BAM8-22 antagonism; hits give low values; Mas-related G-protein coupled receptor member X1 (Homo sapiens), Q96LB2;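 active means calcium-response B-score plate-corrected more than 3 library SD below zero, starting fluorescence within 5 deviations, no agonist response on first addition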;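 further: peak minus trough fluorescence over baseline after final BAM8-22 challenge near maximal dose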
RGS4 act valid = reduced carbachol calcium response, RGS4-induced M3R cells, confirmation, RGS4 activator project, cell-based, HEK293 M3R/RGS4 inducible, calcium flux, duplicate; shares compounds with RGS4 pot; actives 89% (n = 1,100); AID 602282, 2012; carbachol calcium flux Fluo4; inhibition, % at 10 µM;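 active means inhibition above 3 SD of the buffer control wells, cut at about 41% in these data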;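 further: signal is the integrated peak-minus-minimum Fluo4 fluorescence over baseline ratio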
RGS4 act ctr = counter-screen for RGS4 activators: effect in non-induced cells; shares compounds with RGS4 pot; HEK293 M3R non-induced RGS4, Fluo4 calcium flux; after carbachol challenge at its EC90; inhibition, % at 10 µM; actives 82% (n = 1,100);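 active means inhibition exceeding 3 SD of buffer-only control wells, cut at about 26% in these data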;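 further: percent drop in integrated peak-minus-baseline over baseline Fluo4 ratio after carbachol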
* marks the source's active call; other numbers are inactive results; i = inactive; . = no result given. Compounds with a hit are over-represented: about 3.5% of the library has one in this group of screens.

SMILES	MrgX1 ag	MrgX1 allo act	RGS4 pot	RGS4 inh	MrgX1 antagonist	RGS4 act valid	RGS4 act ctr
c1ccc(N2CCN(c3cnccn3)CC2)nc1	i	i	-8.4*	i	i	0	0
CCCc1cc(=O)oc2cc(C)cc(OC(C)C(=O)N[C@@H](Cc3c[nH]c4ccccc34)C(=O)O)c12 (some centres undefined)	i	i	-14*	i	i	0	0
Cc1ccc(C)c(N2CCN(S(=O)(=O)c3ccc4c(c3)C(C)(C)C(=O)N4C)CC2)c1	i	i	i	i	i	.	.
NC(N)=N/N=C/c1ccc(Cl)c(Cl)c1	31*	i	i	i	i	.	.
COc1ccc(/C=N/n2c(C3CCCCC3)n[nH]c2=S)c(OC)c1	i	i	i	i	i	.	.
Cc1ccc(Oc2ccc(NC(=O)Cn3ccsc3=N)cc2)cc1	45*	i	-8.8*	i	i	89*	52*
COc1ccccc1C(=O)NCC1CCN(c2ccc(S(=O)(=O)N3CCOCC3)cc2)CC1	i	i	-7.8*	i	i	93*	86*
CSc1nc(NCCCO)c2c3c(sc2n1)CN(C)CC3	i	i	-7.8*	i	i	0	0
CC(=O)NC(=O)c1cnn(-c2ccccc2)c1N	i	i	-8.8*	i	i	0	0
CSc1ccc(CN2CCN(C3CCCC3)C(CCO)C2)cc1 (centres undefined)	i	i	-8.9*	i	i	88*	60*
O=C(NCc1ccco1)c1cc2c(s1)CCCCC2	i	i	-7.1*	i	i	.	.
COc1ccc(Cl)cc1S(=O)(=O)N1CCCC(C(=O)N2CCCC2)C1 (centres undefined)	i	i	i	i	i	.	.
CCOc1ccc(OCCN2CCCCC2)cc1	i	i	i	i	i	.	.
CCOc1ccc(NC(=O)CN(C)C(=O)c2ccccc2OCc2c(C)noc2C)cc1OCC	i	i	i	i	i	.	.
CCCC1CCC(C(=O)Nn2cnc3ccccc3c2=O)CC1 (centres undefined)	i	i	i	i	i	.	.
CC(C)c1nc(N2CCN(C(=O)c3ccccc3)CC2)c(C#N)c2c1COC(C)(C)C2	i	i	-8.8*	i	i	45*	84*
CCNS(=O)(=O)c1ccc(CCC(=O)NCc2ccc3c(c2)OCO3)cc1	i	i	i	i	i	.	.
CCCC(O)(CCN1CCOCC1)c1ccc(Cl)cc1 (centres undefined)	i	i	i	i	i	.	.
CN1CCN(C2Cc3cc(Cl)ccc3Sc3cc(F)ccc32)CC1 (centres undefined)	i	i	-8*	i	i	93*	95*
COc1ccc(C(=O)C2CCCN(S(=O)(=O)c3ccc(C(C)=O)cc3)C2)c(C)c1 (centres undefined)	i	i	i	i	i	.	.
Cc1cc(C)c(NC(=O)COC(=O)C2CCN(c3ccc(C(F)(F)F)cn3)CC2)c(Cl)c1	i	i	i	i	i	.	.
CCNc1nc(NC(C)(C)C)nc(N2CCCC2)n1	i	i	-9*	i	i	82*	47*
Cc1c(C(=O)OC(C)CCN(C)C)oc2ccccc12 (centres undefined)	i	i	-11*	i	i	93*	82*
Cc1ccc(/C=N/NC(=O)CSc2nc3ccccc3c(=O)n2-c2ccccc2C)s1	i	i	i	i	i	.	.
CC(C)=CCC/C(C)=C/COc1ccc2ccc(=O)oc2c1	i	i	i	i	i	.	.
SMILES	MrgX1 ag	MrgX1 allo act	RGS4 pot	RGS4 inh	MrgX1 antagonist	RGS4 act valid	RGS4 act ctr
Cc1cc(Cl)c(S(=O)(=O)N2CCN(c3ccccn3)CC2)cc1OCC(=O)NC1CCCCC1	i	i	-8*	i	i	92*	75*
CSc1nc(SCC(=O)O)c2sc3nc(-c4ccccc4)c4c(c3c2n1)CCC4	.	.	i	i	.	.	.
COC(C(=O)Nc1ccnn1C1CCN(Cc2cnn(C(C)C)c2)CC1)c1ccccc1 (centres undefined)	i	i	i	i	i	.	.
COC(=O)c1cccc(Nc2nc(-c3cccnc3)nc3ccccc23)c1	i	i	-8.4*	i	i	42*	0
COc1ccc(CSCCNC(=S)Nc2ccccc2)cc1Cl	i	i	i	i	i	.	.
CC(C)(O)C#Cc1ccc(CN2CCN(C3CCCCC3)C(CCO)C2)s1 (centres undefined)	i	i	-7.8*	i	i	64*	26*
O=C(NC1CCCCC1)N1CCSC1=Nc1ccccc1	i	i	-8.2*	i	i	80*	43*
CCN(CCn1cccn1)C(=O)c1cccc(OC2CCN(S(C)(=O)=O)CC2)c1	i	i	i	i	i	.	.
Cc1ccccc1Cc1c(C)nc2nc(SCC(=O)NCCCN3CCCC3)nn2c1C	i	i	-8.7*	i	i	72*	37*
CCOc1ccc(C(=O)NCCNC(=O)c2ccc(OCC)cc2)cc1	i	i	i	i	i	.	.
O=C(CN1CCCCC1)Nc1ccccc1Oc1ccccc1	i	i	-8.2*	i	i	61*	84*
CCn1c(SCC(N)=O)nc2sc3c(c2c1=O)CCN(C)C3	i	i	i	i	i	.	.
N#C/C(=C(/O)CSc1nnc(Cc2cccs2)n1C1CCCCC1)c1nc2ccccc2[nH]1	i	i	i	i	i	.	.
COc1ccc(NC(=O)Nc2ccccc2C(=O)N2CCCC2)cc1	i	i	i	i	i	.	.
Cn1ccnc1C1CCCCN1Cc1nc(Cc2cccc(C(F)(F)F)c2)no1 (centres undefined)	i	i	-10*	i	i	78*	40*
CCCOc1ccc(C(O)(CCC)CCN2CCCCC2)cc1 (centres undefined)	i	i	-8.3*	i	i	88*	36*
